From PubChem BioAssay AID588829 (Broad Institute, 2011)
Activity calls are given as the source filed them.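 The calls were made as follows: active = compounds lowering the cell energy light signal whose fitted half-effect dose is at most twice the top tested dose; inconclusive = flat curve with a 30 to 70% drop, or poor fit; inactive = the rest.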

Tested on: not listed separately
Experiment: viability loss of SR-BI-expressing CHO line – cell-based, CellTiter-Glo luminescence, 24 h, dry powder, set 2, cytotoxicity control for SR-BI HDL uptake inhibitor project, dose response (AID 588829)
Settings: ldlA[mSR-BI] CHO cells viability, CellTiter-Glo ATP luminescence, 24 h; at 30 µM (top of the series)
Procedure, shortened: (§1)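 Detection: CellTiter-Glo luminescence reporting cellular ATP | Assay system: ldlA[mSR-BI] cells | Timing: 24 h compound exposure at 37 °C, 10 min reagent incubation | Buffer or medium: Ham's F12 growth medium with 10% FCS | Doses: Compound series of 8 concentrations, delivered by pin transfer | Read-out basis: Viability IC50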

Structure (SMILES) | activity change, negative = toxicity
C[C@@H]1CN([C@@H](C)CO)C(=O)Cc2cc(NC(=O)Nc3ccc(C(F)(F)F)cc3)ccc2O[C@@H]1CN(C)S(=O)(=O)c1ccc(Cl)cc1 | -71.3% (inactive)

Same assay, conditions: ldlA[mSR-BI] CHO cells viability, CellTiter-Glo ATP luminescence, 24 h; at 35 µM (top of the series)

Structure (SMILES) | activity change, negative = toxicity
C[C@H](C(=O)NC1CCCC1)N(C(=O)Cn1nnc(-c2ccc3c(c2)OCO3)n1)C1CCCCC1 | 11.2% (inactive)
COc1cc(OC)cc(C(=O)Nc2nc(-c3ccc4c(c3)CCN4C(=O)CN(C)C)cs2)c1 | 8.9% (inactive)
CC1CCC/C=C/C2CC(O)CC2C(O)/C=C\C(=O)O1 (stereo unspecified) | -13.3% (inactive)
CC(=O)N1CCc2cc(-c3nc(NC(=O)c4cccc(OC(F)(F)F)c4)sc3C)ccc21 | -14.1% (inactive)
CCNC(=O)N1CCc2cc(-c3csc(NC(=O)c4cc(OC)cc(OC)c4)n3)ccc21 | 9.7% (inactive)
COCC(=O)N1CCc2cc(-c3csc(NC(=O)c4cc(OC)cc(OC)c4)n3)ccc21 | 10.9% (inactive)
COc1cc(OC)cc(C(=O)Nc2nc(-c3ccc4c(c3)CCN4C(=O)OC(C)(C)C)cs2)c1 | 12.9% (inactive)
COc1ccc(-c2cc(CC(=O)N(C3CCCCC3)C(C)C(=O)NC3CCCC3)no2)cc1OC (stereo unspecified) | 13.9% (inactive)
CCC(=O)N1CCc2cc(-c3csc(NC(=O)c4cccc(OC)c4)n3)ccc21 | 2.38% (inactive)
COc1c(NC(=O)C(=O)c2ccc(OCCN3CCOCC3)c3ccccc23)cc(C(C)(C)C)cc1NS(C)(=O)=O | -4.11% (inactive)
CC(C)(Sc1cc(C(C)(C)C)c(O)c(C(C)(C)C)c1)Sc1cc(C(C)(C)C)c(O)c(C(C)(C)C)c1 | 14.8% (inactive)
Cc1ccc2oc(-c3cccc(NC(=O)c4cc(-n5cnnc5)ccc4Cl)c3)nc2c1 | -6.36% (inactive)
CCC(=O)N1CC(C)(C)c2cc(-c3csc(NC(=O)c4cc(OC)cc(OC)c4)n3)ccc21 | 1.55% (inactive)
C[C@@H]1CN([C@H](C)CO)C(=O)c2cc(NC(=O)Cc3cn(C)c4ccccc34)ccc2O[C@H]1CN(C)S(=O)(=O)c1ccc(Cl)cc1 | 3.86% (inactive)

Tested on: ldlA[mSR-BI] CHO cells viability, CellTiter-Glo ATP luminescence, 24 h
Experiment: as above
Settings: not given
Procedure, shortened: as §1

Structure (SMILES) | IC50 [µM]
CCCCCCC1CCC/C1=N\NC(N)=S (stereo unspecified) | 9.05
